According to ChEMBL document CHEMBL4052773, “Synthesis and diabetic neuropathic pain-alleviating effects of 2N-(pyrazol-3-yl)methylbenzo[d]isothiazole-1,1-dioxide derivatives” (Bioorg Med Chem, 2017):
The source made the active and inactive calls. The calls are words filed in the database; no cut-off is given here.

Key:
[1] = Stability in human liver microsomes assessed as parent compound remaining at 1 uM after 30 mins in presence of NADPH by LC-MS/MS analysis; type: ADME, microsome; details: read-out: Stability
Procedure, shortened: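 Test compound at 1 μM was incubated with pooled human liver microsomes in potassium phosphate buffer with 1.2 mM NADPH at 37 °C for 30 min. The reaction was stopped with cold acetonitrile containing internal standard. Supernatant was analysed by LC-MS/MS for % remaining.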

[2] = target: T1, Voltage-dependent T-type calcium channel subunit alpha-1H (Homo sapiens, UniProt O95180); experiment: Inhibition of Cav3.2 alpha1H (unknown origin) expressed in HEK293 cells assessed as reduction in KCl-induced depolarization mediated intracellular Ca2+ level at 10 uM by fluo3/AM based high throughput screening assay relative to control; type: cell-based
T1 sequence (O95180 whole entry): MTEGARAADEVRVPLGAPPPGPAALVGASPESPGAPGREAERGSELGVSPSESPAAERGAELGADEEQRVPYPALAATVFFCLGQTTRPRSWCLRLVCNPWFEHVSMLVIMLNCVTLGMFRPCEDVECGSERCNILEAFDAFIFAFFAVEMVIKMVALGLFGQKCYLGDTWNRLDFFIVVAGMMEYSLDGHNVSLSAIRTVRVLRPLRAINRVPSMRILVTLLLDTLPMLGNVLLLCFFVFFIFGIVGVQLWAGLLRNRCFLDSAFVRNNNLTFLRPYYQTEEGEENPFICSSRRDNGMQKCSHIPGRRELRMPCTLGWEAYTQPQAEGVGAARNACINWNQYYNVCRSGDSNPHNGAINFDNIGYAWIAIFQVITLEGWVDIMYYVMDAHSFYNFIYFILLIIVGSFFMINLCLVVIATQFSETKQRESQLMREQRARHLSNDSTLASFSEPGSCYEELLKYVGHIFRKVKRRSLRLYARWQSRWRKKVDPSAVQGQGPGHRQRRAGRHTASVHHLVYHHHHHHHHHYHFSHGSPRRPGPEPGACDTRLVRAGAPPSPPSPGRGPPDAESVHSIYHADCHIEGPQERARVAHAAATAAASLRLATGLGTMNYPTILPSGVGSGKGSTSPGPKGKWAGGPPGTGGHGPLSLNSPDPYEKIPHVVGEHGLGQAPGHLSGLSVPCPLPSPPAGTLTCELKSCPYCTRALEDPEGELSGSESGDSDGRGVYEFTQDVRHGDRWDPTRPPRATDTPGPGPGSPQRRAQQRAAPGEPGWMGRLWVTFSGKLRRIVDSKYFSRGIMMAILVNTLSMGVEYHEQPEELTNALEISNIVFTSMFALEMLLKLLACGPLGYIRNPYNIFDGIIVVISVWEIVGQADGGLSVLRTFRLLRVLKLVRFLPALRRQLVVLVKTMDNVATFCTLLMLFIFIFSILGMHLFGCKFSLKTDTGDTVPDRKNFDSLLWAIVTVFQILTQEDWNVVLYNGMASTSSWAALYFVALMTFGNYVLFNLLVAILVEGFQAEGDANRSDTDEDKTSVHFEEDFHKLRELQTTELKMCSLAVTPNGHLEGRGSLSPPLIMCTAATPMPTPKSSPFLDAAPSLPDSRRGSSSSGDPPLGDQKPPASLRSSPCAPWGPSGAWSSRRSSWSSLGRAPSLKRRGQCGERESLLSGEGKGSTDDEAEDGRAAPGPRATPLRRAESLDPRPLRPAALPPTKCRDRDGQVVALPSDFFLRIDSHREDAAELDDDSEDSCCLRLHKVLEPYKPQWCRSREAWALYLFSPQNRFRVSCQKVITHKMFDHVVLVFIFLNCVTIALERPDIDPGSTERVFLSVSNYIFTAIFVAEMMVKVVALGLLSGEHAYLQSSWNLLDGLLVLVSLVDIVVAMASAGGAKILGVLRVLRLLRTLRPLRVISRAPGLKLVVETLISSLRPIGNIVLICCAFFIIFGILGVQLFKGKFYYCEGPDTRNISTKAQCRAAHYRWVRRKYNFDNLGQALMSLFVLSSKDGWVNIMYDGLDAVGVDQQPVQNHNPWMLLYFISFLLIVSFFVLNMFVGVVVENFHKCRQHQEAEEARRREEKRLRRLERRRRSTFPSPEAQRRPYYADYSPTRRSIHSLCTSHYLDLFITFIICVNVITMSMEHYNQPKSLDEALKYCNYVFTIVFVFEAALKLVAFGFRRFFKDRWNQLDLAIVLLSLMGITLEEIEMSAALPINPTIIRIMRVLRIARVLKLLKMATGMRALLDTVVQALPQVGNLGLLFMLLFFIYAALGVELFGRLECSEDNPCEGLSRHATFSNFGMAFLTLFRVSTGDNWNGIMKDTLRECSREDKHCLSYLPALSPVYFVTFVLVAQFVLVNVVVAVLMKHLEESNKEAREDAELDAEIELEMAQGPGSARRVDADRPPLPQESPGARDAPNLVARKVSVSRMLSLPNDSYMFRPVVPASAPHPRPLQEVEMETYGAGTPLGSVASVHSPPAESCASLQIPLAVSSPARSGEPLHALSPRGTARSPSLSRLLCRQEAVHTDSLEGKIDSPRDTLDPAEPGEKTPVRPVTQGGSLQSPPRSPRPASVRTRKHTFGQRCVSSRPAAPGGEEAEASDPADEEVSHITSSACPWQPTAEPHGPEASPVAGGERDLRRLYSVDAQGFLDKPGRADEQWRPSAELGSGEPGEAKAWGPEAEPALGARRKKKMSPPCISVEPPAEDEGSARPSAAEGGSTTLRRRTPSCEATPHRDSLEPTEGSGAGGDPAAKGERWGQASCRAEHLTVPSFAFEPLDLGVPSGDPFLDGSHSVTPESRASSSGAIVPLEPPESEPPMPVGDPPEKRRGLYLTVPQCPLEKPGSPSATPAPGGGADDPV
Procedure, shortened: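 HEK293 cells stably expressing the T-type channel were kept under puromycin/geneticin selection with 10% FBS at 37 °C and 5% CO2. Cells were seeded at 4×10^4 per well and loaded with fluo3/AM plus 0.001% Pluronic F-127 in HEPES buffer (pH 7.4, 1.8 mM CaCl2) for 60 min at room temperature. The KCl depolarisation-evoked [Ca2+]i rise was read on FDSS6000.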

[3] = target: T1, Voltage-dependent T-type calcium channel subunit alpha-1H; experiment: Inhibition of Cav3.2 alpha1H (unknown origin) expressed in HEK293 cells by whole-cell patch clamp assay; type: cell-based
Procedure, shortened: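 Whole-cell patch clamp was done on T-type channel-expressing cells. Currents were evoked every 15 s by a 50-ms step from −100 mV to −30 mV. IC50 for peak current was obtained by fitting a dose-response curve and given ± SD.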

CYP2D6 = CYP2D6 (Homo sapiens, UniProt P10635); experiment: Inhibition of recombinant human CYP2D6 expressed in baculosomes assessed as residual activity at 10 uM using vivid EOMCC/MOBFC as substrate after 15 mins in presence of NADPH by fluorescence assay relative to control; type: ADME; details: probe Vivid EOMCC/MOBFC, read-out: Activity
Sequence of CYP2D6 (P10635 whole entry, canonical isoform): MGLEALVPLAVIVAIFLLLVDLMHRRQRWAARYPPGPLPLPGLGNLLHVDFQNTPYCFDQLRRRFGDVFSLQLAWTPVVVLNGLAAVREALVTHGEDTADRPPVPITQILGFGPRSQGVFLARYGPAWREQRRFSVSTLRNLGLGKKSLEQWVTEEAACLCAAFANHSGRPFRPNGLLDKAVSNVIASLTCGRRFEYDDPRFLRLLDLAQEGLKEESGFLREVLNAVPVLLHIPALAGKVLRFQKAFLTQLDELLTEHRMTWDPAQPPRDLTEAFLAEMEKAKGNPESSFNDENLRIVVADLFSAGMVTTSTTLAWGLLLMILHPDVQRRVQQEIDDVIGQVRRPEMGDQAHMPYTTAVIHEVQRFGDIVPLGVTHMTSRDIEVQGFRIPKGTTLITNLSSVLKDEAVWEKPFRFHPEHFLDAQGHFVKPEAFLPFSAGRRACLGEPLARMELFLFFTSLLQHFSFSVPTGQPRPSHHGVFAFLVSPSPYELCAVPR
Procedure, shortened: (§1)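 Test compounds at 10 μM were premixed with baculosome CYP plus a regeneration system. After 15 min at 37 °C, Vivid substrates and NADPH were added. Remaining enzyme activity was read by fluorescence and expressed as % of control, as mean ± SD of triplicates. Isoform-selective inhibitors served as positive controls.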

CYP2C9 = CYP2C9 (Homo sapiens, UniProt P11712); experiment: Inhibition of recombinant human CYP2C9 expressed in baculosomes assessed as residual activity at 10 uM using vivid BOMCC/BOMF/OOMR as substrate after 15 mins in presence of NADPH by fluorescence assay relative to control; type: ADME; details: probe Vivid BOMCC/BOMF/OOMR, read-out: Activity; procedure, shortened: as §1
Sequence of CYP2C9 (P11712 whole entry): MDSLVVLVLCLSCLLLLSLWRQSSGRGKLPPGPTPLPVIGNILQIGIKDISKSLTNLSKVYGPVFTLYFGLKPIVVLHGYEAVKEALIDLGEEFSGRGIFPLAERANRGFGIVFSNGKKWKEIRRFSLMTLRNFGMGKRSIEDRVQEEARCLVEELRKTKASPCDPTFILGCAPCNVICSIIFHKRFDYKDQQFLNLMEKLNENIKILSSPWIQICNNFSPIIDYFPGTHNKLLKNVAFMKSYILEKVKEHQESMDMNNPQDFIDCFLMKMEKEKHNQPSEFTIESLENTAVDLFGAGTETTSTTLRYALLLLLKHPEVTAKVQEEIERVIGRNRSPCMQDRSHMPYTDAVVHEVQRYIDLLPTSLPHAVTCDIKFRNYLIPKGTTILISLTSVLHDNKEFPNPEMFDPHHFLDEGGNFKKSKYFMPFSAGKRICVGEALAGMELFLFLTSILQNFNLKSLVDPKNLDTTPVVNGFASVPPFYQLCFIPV

CYP3A4 = CYP3A4 (Homo sapiens, UniProt P08684); experiment: Inhibition of recombinant human CYP3A4 expressed in baculosomes assessed as residual activity at 10 uM using vivid BOMCC/DBOMF/BOMR as substrate after 15 mins in presence of NADPH by fluorescence assay relative to control; type: ADME; details: probe Vivid BOMCC/DBOMF/BOMR, read-out: Activity; procedure, shortened: as §1
Sequence of CYP3A4 (P08684 whole entry): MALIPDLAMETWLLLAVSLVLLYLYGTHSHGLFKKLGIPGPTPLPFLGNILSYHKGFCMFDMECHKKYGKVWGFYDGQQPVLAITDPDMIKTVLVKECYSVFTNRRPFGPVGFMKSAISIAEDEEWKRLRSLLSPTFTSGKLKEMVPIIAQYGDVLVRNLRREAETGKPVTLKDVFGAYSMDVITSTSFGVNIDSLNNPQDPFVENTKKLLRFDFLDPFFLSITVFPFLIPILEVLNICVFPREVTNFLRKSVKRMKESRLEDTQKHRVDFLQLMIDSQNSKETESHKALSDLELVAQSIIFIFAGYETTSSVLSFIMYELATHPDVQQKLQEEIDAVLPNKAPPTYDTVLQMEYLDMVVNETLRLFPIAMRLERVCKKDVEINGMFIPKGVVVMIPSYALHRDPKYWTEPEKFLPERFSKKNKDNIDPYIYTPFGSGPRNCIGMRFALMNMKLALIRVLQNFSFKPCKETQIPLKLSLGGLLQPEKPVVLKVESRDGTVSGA

CYP1A2 = target: T2, CYP1A2 (Homo sapiens, UniProt P05177); experiment: Inhibition of recombinant human CYP1A2 expressed in baculosomes assessed as residual activity at 10 uM using vivid EOMCC as substrate after 15 mins in presence of NADPH by fluorescence assay relative to control; type: ADME; details: probe Vivid EOMCC, read-out: Activity; procedure, shortened: as §1
T2 sequence (P05177 whole entry): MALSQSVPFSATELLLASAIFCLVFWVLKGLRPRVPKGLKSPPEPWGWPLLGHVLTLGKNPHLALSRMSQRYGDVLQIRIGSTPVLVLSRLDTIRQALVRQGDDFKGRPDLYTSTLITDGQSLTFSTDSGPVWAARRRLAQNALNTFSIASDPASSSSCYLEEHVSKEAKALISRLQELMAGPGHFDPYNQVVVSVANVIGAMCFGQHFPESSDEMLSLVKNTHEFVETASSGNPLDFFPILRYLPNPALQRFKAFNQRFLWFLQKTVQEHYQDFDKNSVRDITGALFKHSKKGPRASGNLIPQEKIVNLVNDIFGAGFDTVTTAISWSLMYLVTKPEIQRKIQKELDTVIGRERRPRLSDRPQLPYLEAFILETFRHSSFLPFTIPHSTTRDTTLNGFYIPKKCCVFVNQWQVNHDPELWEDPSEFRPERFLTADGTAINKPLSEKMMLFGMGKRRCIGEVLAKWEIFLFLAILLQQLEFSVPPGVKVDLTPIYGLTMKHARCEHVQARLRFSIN

[4] = AUC (0 to infinity) in rat at 10 mg/kg, iv; type: ADME, organism-based; design: dose 10 mg/kg, route intravenous, time infinity; details: in vivo
Procedure, shortened: (§2)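 Male rats dosed at 10 mg/kg, intravenously (n = 5) or orally (n = 4). Parameters taken from the plasma concentration-time curve and reported as mean ± SD. Brain-to-plasma ratio measured 2 h after dosing. Tmax given as median with range.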

[5] = AUClast in rat at 10 mg/kg, iv; type: ADME, organism-based; design: dose 10 mg/kg, route intravenous, time 0 - last; details: in vivo; procedure, shortened: as §2
[6] = Terminal half-life in rat at 10 mg/kg, iv; type: ADME, organism-based; details: in vivo, read-out: beta t1/2; procedure, shortened: as §2
[7] = Clearance in rat at 10 mg/kg, iv; type: ADME, organism-based; details: in vivo; procedure, shortened: as §2
[8] = Mean residence time in rat at 10 mg/kg, iv; type: ADME, organism-based; details: in vivo; procedure, shortened: as §2
[9] = Ratio of drug level in brain to plasma in rat at 10 mg/kg, iv measured at 2 hrs post dose; type: ADME, organism-based; details: brain and plasma, read-out: BPR; procedure, shortened: as §2
[10] = Oral bioavailability in rat at 10 mg/kg; type: ADME, organism-based; details: in vivo; procedure, shortened: as §2
[11] = AUC (0 to infinity) in rat at 10 mg/kg, po; type: ADME, organism-based; design: dose 10 mg/kg, route oral, time infinity; details: in vivo; procedure, shortened: as §2
[12] = AUClast in rat at 10 mg/kg, po; type: ADME, organism-based; design: dose 10 mg/kg, route oral, time 0 - last; details: in vivo; procedure, shortened: as §2
[13] = Terminal half-life in rat at 10 mg/kg, po; type: ADME, organism-based; details: in vivo, read-out: beta t1/2; procedure, shortened: as §2
[14] = Cmax in rat at 10 mg/kg, po; type: ADME, organism-based; design: dose 10 mg/kg, route oral; details: in vivo; procedure, shortened: as §2
[15] = Tmax in rat at 10 mg/kg, po; type: ADME, organism-based; details: in vivo; procedure, shortened: as §2
[16] = Ratio of drug level in brain to plasma in rat at 10 mg/kg, po measured at 2 hrs post dose; type: ADME, organism-based; details: brain and plasma, read-out: BPR; procedure, shortened: as §2
Rattus norvegicus [17] = experiment: Anti-algetic activity in rat streptozotocin-induced neuropathic pain model assessed as reduction in mechanical allodynia at 100 mg/kg, po measured after 3 hrs; type: functional, organism-based
Procedure, shortened: (§3)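 STZ-diabetic rats were made by i.p. streptozotocin at 65 mg/kg. After 4 weeks, rats with confirmed neuropathic pain were selected by blood glucose and behavioural testing. A single oral dose of 100 mg/kg was given (n = 5–6). Mechanical allodynia was tested by von Frey, and heat hypersensitivity was also assessed, at 1, 3 and 5 h. Comparison was against pre-dose values by paired t-test.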

Rattus norvegicus [18] = experiment: Anti-algetic activity in rat streptozotocin-induced neuropathic pain model assessed as reduction in heat hypersensitivity at 100 mg/kg, po measured after 3 hrs; type: functional, organism-based; procedure, shortened: as §3
Rattus norvegicus [19] = experiment: Anti-algetic activity in rat streptozotocin-induced neuropathic pain model assessed as reduction in mechanical allodynia at 50 mg/kg, po measured after 1 to 5 hrs; type: functional, organism-based
Procedure, shortened: (§4)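 Neuropathic pain was induced in rats by i.p. streptozotocin at 65 mg/kg and confirmed at 4 weeks by glucose and behaviour. Rats received a single oral 50 mg/kg dose, alone or together with gabapentin at 50 mg/kg (n = 6–7). Mechanical allodynia (von Frey) and heat hypersensitivity were tested at 1, 3 and 5 h. Paired t-test was used versus pre-dose.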

Rattus norvegicus [20] = experiment: Anti-algetic activity in rat streptozotocin-induced neuropathic pain model assessed as reduction in heat hypersensitivity at 50 mg/kg, po measured after 1 to 5 hrs; type: functional, organism-based; procedure, shortened: as §4
Rattus norvegicus [21] = experiment: Anti-algetic activity in rat streptozotocin-induced neuropathic pain model assessed as reduction in heat hypersensitivity at 50 mg/kg, po measured after 3 hrs in presence of gabapentin; type: functional, organism-based; procedure, shortened: as §4
Rattus norvegicus [22] = experiment: Anti-algetic activity in rat streptozotocin-induced neuropathic pain model assessed as reduction in mechanical allodynia at 100 mg/kg, po measured after 1 to 5 hrs; type: functional, organism-based
Procedure, shortened: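 Rats made diabetic by intraperitoneal STZ (65 mg/kg); 4 weeks later, rats with established neuropathic pain chosen by blood glucose level and behavioural testing. Single oral 100 mg/kg dose given to groups of 5 or 6 rats. Mechanical allodynia measured with von Frey filaments at 1, 3 and 5 h; paired t-test against pre-administration values.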

Rattus norvegicus [23] = experiment: Anti-algetic activity in rat streptozotocin-induced neuropathic pain model assessed as reduction in heat hypersensitivity at 100 mg/kg, po measured after 1 to 5 hrs; type: functional, organism-based
Procedure, shortened: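 Type 1 diabetes induced in rats by intraperitoneal STZ (65 mg/kg); after 4 weeks, neuropathic rats selected by blood glucose level and pain behaviour. Single oral dose of 100 mg/kg given to groups of 5 or 6 rats; heat hypersensitivity tested at 1, 3 and 5 h. Changes compared with pre-administration values by paired t-test.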

Structure (SMILES): CC(C)Cc1cc(CNS(=O)(=O)c2ccccc2)nn1-c1ccccc1
- remaining at 0.5 h, 1 µM [1]: 13.9%

Structure (SMILES): CC(C)c1cc(CN2Cc3ccccc3S2(=O)=O)nn1-c1ccccc1
- inhibition [2]: 75.5%
- IC50 [3]: 2.52 µM
- remaining at 0.5 h, 1 µM [1]: 4.69%
- activity at 0.25 h, 10 µM (CYP2D6): 86.6%
- activity at 0.25 h, 10 µM (CYP2C9): 14.2%
- activity at 0.25 h, 10 µM (CYP3A4): 47.2%

Structure (SMILES): CC(C)c1cc(CN2Cc3ccccc3S2(=O)=O)nn1-c1c(Cl)cccc1Cl
- inhibition [2]: 29.5%

Structure (SMILES): CC(C)(C)n1nc(CN2Cc3ccccc3S2(=O)=O)cc1-c1ccc(C(F)(F)F)cc1
- inhibition [2]: 20.8%

Structure (SMILES): CC(C)(C)n1nc(CN2Cc3ccccc3S2(=O)=O)cc1-c1ccc(N2CCCCC2)cc1
- inhibition [2]: 16.3%

Structure (SMILES): CC(C)(C)n1nc(CN2Cc3ccccc3S2(=O)=O)cc1-c1ccc(F)cc1
- inhibition [2]: 23.1%

Structure (SMILES): CC(C)n1nc(CN2Cc3ccccc3S2(=O)=O)cc1-c1ccc(F)cc1
- inhibition [2]: 16.5%

Structure (SMILES): CC(C)c1cc(CN2Cc3ccccc3S2(=O)=O)nn1C(C)(C)C
- inhibition [2]: 68%
- IC50 [3]: 3.69 µM
- remaining at 0.5 h, 1 µM [1]: 103%
- activity at 0.25 h, 10 µM (CYP1A2): 123%
- activity at 0.25 h, 10 µM (CYP2D6): 78.8%
- activity at 0.25 h, 10 µM (CYP2C9): 90.7%
- activity at 0.25 h, 10 µM (CYP3A4): 52.1%

Structure (SMILES): CC(C)c1cc(CN2Cc3ccccc3S2(=O)=O)nn1-c1ccc(F)cc1
- inhibition [2]: 71.6%
- IC50 [3]: 2.32 µM
- remaining at 0.5 h, 1 µM [1]: 102%
- activity at 0.25 h, 10 µM (CYP1A2): 110%
- activity at 0.25 h, 10 µM (CYP2D6): 90.6%
- activity at 0.25 h, 10 µM (CYP2C9): 103%
- activity at 0.25 h, 10 µM (CYP3A4): 45.7%
- AUC(0-inf) [4]: 2980 ng·h/mL
- AUC(0-t) [5]: 2630 ng·h/mL
- half-life [6]: 2.94 h
- clearance [7]: 57.7 mL/min/kg
- MRT [8]: 1.7 h
- Kp at 2 h [9]: 1.28
- bioavailability [10]: 9.2%
- AUC(0-inf) [11]: 274 ng·h/mL
- AUC(0-t) [12]: 243 ng·h/mL
- half-life [13]: 1.96 h
- Cmax [14]: 100 ng/mL
- Tmax [15]: 2.5 h
- Kp at 2 h [16]: 0.13
- Activity (Rattus norvegicus [17]): inactive
- Activity (Rattus norvegicus [18]): inactive
- Activity (Rattus norvegicus [19]): inactive
- Activity (Rattus norvegicus [20]): inactive
- Activity (Rattus norvegicus [21]): Active

Structure (SMILES): CC(C)n1nc(CN2Cc3ccccc3S2(=O)=O)cc1-c1ccccc1
- inhibition [2]: 22.1%

Structure (SMILES): CC(C)Cc1cc(CN(C)S(=O)(=O)c2ccccc2)nn1-c1ccccc1
- inhibition [2]: 54.2%
- remaining at 0.5 h, 1 µM [1]: 1.46%

Structure (SMILES): Cc1c(CNS(=O)(=O)c2ccccc2)nn(-c2ccccc2)c1CC(C)C
- inhibition [2]: 72%
- IC50 [3]: 4.3 µM
- remaining at 0.5 h, 1 µM [1]: 0.26%
- activity at 0.25 h, 10 µM (CYP2D6): 45.2%
- activity at 0.25 h, 10 µM (CYP2C9): 45.2%
- activity at 0.25 h, 10 µM (CYP3A4): 38.7%

Structure (SMILES): NCC1(CC(=O)O)CCCCC1
- Activity (Rattus norvegicus [22]): inactive
- Activity (Rattus norvegicus [23]): Active

Structure (SMILES): CC(C)(C)n1nc(CN2Cc3ccccc3S2(=O)=O)cc1-c1ccccc1
- inhibition [2]: 18.7%

Structure (SMILES): CC(C)(C)n1nc(CN2Cc3ccccc3S2(=O)=O)cc1-c1ccc(C2CCCCC2)cc1
- inhibition [2]: 9.86%
